{
  "source": "ChEMBL document CHEMBL2203287",
  "about": "“Synthesis and biological evaluation of novel heterocyclic derivatives of combretastatin A-4” (Bioorg Med Chem Lett, 2012)",
  "key": {"HaCaT [1]": {"tested_on": "HaCaT", "assay": "Mitotic arrest in human HaCaT cells at 5 uM after 24 hrs using propidium iodide by flow cytometry", "assay_type": "functional, cell-based", "outline": "(§1)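 Exponentially growing cells given 5×10^-6 M for 24 h, with 0.5% DMSO vehicle control. Cells detached with gentle Accutase, then stained in suspension with propidium iodide 0.05 mg/mL in citrate buffer with Nonidet P40 for 1 h at 4 °C. FACS on 20,000 cells for G1/S/G2/M distribution; run in triplicate.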"}, "SKv-a [2]": {"tested_on": "SKv-a", "assay": "Induction of morphological changes in human SKv-a cells assessed as cell rounding at 10 '-6 M by confocal microscopy", "assay_type": "functional, cell-based", "outline": "(§2)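 Cells were fixed and immunostained for beta-tubulin with a monoclonal antibody, then detected with goat anti-mouse FITC secondary. Confocal optical sections were taken at ×63 objective magnification. Vehicle-treated controls were imaged in parallel.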"}, "HaCaT [3]": {"tested_on": "HaCaT", "assay": "Antiproliferative activity against human HaCaT cells assessed as cell viability by MTT assay", "assay_type": "functional, cell-based", "outline": "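MTT read-out of metabolic activity, taken as the number of viable cells remaining after 72 h continuous exposure of cultured keratinocytes.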"}, "SKv-a [4]": {"tested_on": "SKv-a", "assay": "Mitotic arrest in human SKv-a cells at 5 uM after 24 hrs using propidium iodide by flow cytometry", "assay_type": "functional, cell-based", "outline": "as §1"}, "HaCaT [5]": {"tested_on": "HaCaT", "assay": "Induction of morphological changes in human HaCaT cells assessed as cell rounding at 10 '-6 M by confocal microscopy", "assay_type": "functional, cell-based", "outline": "as §2"}, "HaCaT [6]": {"tested_on": "HaCaT", "assay": "Induction of morphological changes in human HaCaT cells assessed as cell detachment at 10 '-6 M by confocal microscopy", "assay_type": "functional, cell-based", "outline": "as §2"}, "[7]": {"assay": "Inhibition of sheep brain tubulin assembly compound incubated for 10 mins at 37 degC followed by 5 mins incubation at 0 degC by turbidimetry", "parameters": "species or system Ovis aries"}, "SKv-a [8]": {"tested_on": "SKv-a", "assay": "Induction of morphological changes in human SKv-a cells assessed as cell detachment at 10 '-6 M by confocal microscopy", "assay_type": "functional, cell-based", "outline": "as §2"}, "HaCaT [9]": {"tested_on": "HaCaT", "assay": "Induction of morphological changes in human HaCaT cells assessed as loss of radial distribution of structured microtubules at 10 '-6 M by confocal microscopy", "assay_type": "functional, cell-based", "outline": "as §2"}, "[10]": {"assay": "Induction of morphological changes in human SKv-a cells assessed as loss of radial distribution of structured microtubules at 10 '-6 M by confocal microscopy", "assay_type": "functional, cell-based", "outline": "as §2"}, "SKv-a [11]": {"tested_on": "SKv-a", "assay": "Induction of microtubule depolymerization in human SKv-a cells at 10 '-6 M by confocal microscopy", "assay_type": "cell-based"}, "HaCaT [12]": {"tested_on": "HaCaT", "assay": "Induction of microtubule depolymerization in human HaCaT cells at 10 '-6 M by confocal microscopy", "assay_type": "cell-based"}, "Ovis aries": {"organism": "Ovis aries", "assay": "Inhibition of sheep brain tubulin assembly at 32 uM incubated for 10 mins at 37 degC followed by 5 mins incubation at 0 degC by turbidimetry"}},
  "note": "pIC50: −log10 of the molar value. Activity calls are given as the source filed them. The rule behind the calls is not given here.",
  "data": [
    {"smiles": "COc1cc(/C=C\\c2cc3ccccc3s2)cc(OC)c1OC", "values": [
      {"measurement": "Activity", "setting": "HaCaT [1]", "result": "Active"},
      {"measurement": "Activity", "setting": "SKv-a [2]", "result": "Active"},
      {"measurement": "pIC50", "setting": "HaCaT [3]", "result": 7.80},
      {"measurement": "Activity", "setting": "SKv-a [4]", "result": "Active"},
      {"measurement": "Activity", "setting": "HaCaT [5]", "result": "Active"},
      {"measurement": "Activity", "setting": "HaCaT [6]", "result": "Active"},
      {"measurement": "pIC50", "setting": "[7]", "result": 5.59},
      {"measurement": "Activity", "setting": "SKv-a [8]", "result": "Active"},
      {"measurement": "Activity", "setting": "HaCaT [9]", "result": "Active"},
      {"measurement": "Activity", "setting": "[10]", "result": "Active"},
      {"measurement": "Activity", "setting": "SKv-a [11]", "result": "Active"},
      {"measurement": "Activity", "setting": "HaCaT [12]", "result": "Active"}
    ]},
    {"smiles": "COc1cc(/C=C/c2cc3ccccc3o2)cc(OC)c1OC", "values": [
      {"measurement": "inhibition", "setting": "Ovis aries", "result": 23, "unit": "%"}
    ]},
    {"smiles": "COc1cc(/C=C/c2cc3ccccc3s2)cc(OC)c1OC", "values": [
      {"measurement": "Activity", "setting": "HaCaT [1]", "result": "Active"},
      {"measurement": "Activity", "setting": "SKv-a [4]", "result": "Active"},
      {"measurement": "pIC50", "setting": "[7]", "result": 5.08},
      {"measurement": "Activity", "setting": "SKv-a [11]", "result": "Active"},
      {"measurement": "Activity", "setting": "HaCaT [12]", "result": "Active"}
    ]},
    {"smiles": "COc1cc2c(c(OC)c1OC)-c1ccc(OC)c(=O)cc1[C@@H](NC(C)=O)CC2", "note": "[COLCHICINE]", "values": [
      {"measurement": "Activity", "setting": "SKv-a [2]", "result": "Active"},
      {"measurement": "pIC50", "setting": "HaCaT [3]", "result": 7.92},
      {"measurement": "Activity", "setting": "HaCaT [5]", "result": "Active"},
      {"measurement": "Activity", "setting": "HaCaT [6]", "result": "Active"},
      {"measurement": "Activity", "setting": "SKv-a [8]", "result": "Active"},
      {"measurement": "Activity", "setting": "HaCaT [9]", "result": "Active"},
      {"measurement": "Activity", "setting": "[10]", "result": "Active"},
      {"measurement": "Activity", "setting": "SKv-a [11]", "result": "Active"},
      {"measurement": "Activity", "setting": "HaCaT [12]", "result": "Active"}
    ]},
    {"smiles": "COc1cc(/C=C\\c2cc3ccccc3[nH]2)cc(OC)c1OC", "values": [
      {"measurement": "pIC50", "setting": "[7]", "result": 4.68}
    ]},
    {"smiles": "COc1cc([C@@H]2c3cc4c(cc3C[C@H]3COC(=O)[C@@H]32)OCO4)cc(OC)c1OC", "note": "[DESOXYPODOPHYLLOTOXIN]", "values": [
      {"measurement": "pIC50", "setting": "[7]", "result": 5.77}
    ]},
    {"smiles": "COc1ccc(/C=C\\c2cc(OC)c(OC)c(OC)c2)cc1O", "note": "[COMBRETASTATIN A4]", "values": [
      {"measurement": "pIC50", "setting": "HaCaT [3]", "result": 9.00},
      {"measurement": "Activity", "setting": "SKv-a [11]", "result": "Active"},
      {"measurement": "Activity", "setting": "HaCaT [12]", "result": "Active"}
    ]},
    {"smiles": "COc1cc(/C=C\\c2cc3ccccc3o2)cc(OC)c1OC", "values": [
      {"measurement": "pIC50", "setting": "[7]", "result": 5.02}
    ]}
  ]
}
